Active and inactive are the calls of the source. The rule behind the calls is not given here.
Experiments:
Assay type in all cases: cell-based
[1] = biological target: Nuclear receptor subfamily 4 group A member 2 (Homo sapiens) (UniProt P43354); assay: Modulation of full length human Nurr1 expressed in PC12 cells co-transfected with RXRalpha and luciferase reporter plasmid harboring NurRE response element assessed as increase in luciferase activity incubated for 18 hrs by luciferase reporter-gene assay; details: PC-12, filed as modulator
Chain of Nuclear receptor subfamily 4 group A member 2 (Homo sapiens) (P43354 whole entry): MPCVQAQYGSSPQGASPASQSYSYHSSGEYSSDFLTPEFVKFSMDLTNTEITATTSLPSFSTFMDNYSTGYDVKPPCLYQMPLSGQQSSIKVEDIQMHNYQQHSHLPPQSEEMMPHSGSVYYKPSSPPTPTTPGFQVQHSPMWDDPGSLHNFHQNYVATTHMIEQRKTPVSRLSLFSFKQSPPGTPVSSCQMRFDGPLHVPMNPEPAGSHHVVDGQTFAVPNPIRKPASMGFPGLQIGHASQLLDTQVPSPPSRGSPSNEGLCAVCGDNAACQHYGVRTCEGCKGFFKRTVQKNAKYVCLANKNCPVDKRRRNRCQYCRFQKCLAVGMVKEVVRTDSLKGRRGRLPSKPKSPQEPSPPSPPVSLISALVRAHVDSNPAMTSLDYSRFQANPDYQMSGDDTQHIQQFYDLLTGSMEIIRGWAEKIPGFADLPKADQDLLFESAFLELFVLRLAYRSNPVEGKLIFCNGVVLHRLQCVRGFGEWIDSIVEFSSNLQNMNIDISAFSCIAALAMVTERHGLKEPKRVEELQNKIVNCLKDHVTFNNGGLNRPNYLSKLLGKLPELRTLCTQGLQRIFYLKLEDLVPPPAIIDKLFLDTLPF
Procedure, shortened: (§1)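 PC12 cells were grown at 37°C and 5% CO2 in […] medium with 15% horse serum and 2.5% FBS. They were transfected with full-length Nurr1 (1 μg) plus full-length RXRα (1 μg) and 3xNBRE- or 3xNurRE-luciferase reporter (6 μg) for 18 h, then replated at 10,000 cells/well for 4 h. Ligand or vehicle (water, ethanol or DMSO) was added in quadruplicate for 18 h. Luminescence was read as fold change over vehicle. Results are mean ± s.e.m., n=4, from 2 independent experiments, analysed by one-way ANOVA against vehicle.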

SK-N-BE(2) = assay: Cytotoxicity against human SKNBE2 cells assessed as reduction in cell viability at 125 uM incubated for 18 hrs by Cell Titer Glo assay
Procedure, shortened: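 Cells seeded at 1.5 million per 10-cm dish. Next day they were replated at 10,000 cells/well and rested 4 h. Ligand or vehicle (water, ethanol or DMSO, by ligand) was added in dose-response format in quadruplicate. After 18 h, viability was read by CellTiter-Glo luminescence. Data are mean ± s.e.m., generally representative of 2 independent experiments. One-way ANOVA versus vehicle.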

[2] = biological target: Nuclear receptor subfamily 4 group A member 2 (Homo sapiens) (UniProt P43354); assay: Modulation of full length human Nurr1 expressed in SK-N-BE(2) cells co-transfected with luciferase reporter plasmid harboring NurRE response element assessed as increase in luciferase activity at 1.95 to 125 uM incubated for 18 hrs by luciferase reporter gene assay; details: SKNBE2, filed as modulator, dose 1.95-125 µM
Procedure, shortened: (§2)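 Transfection of SK-N-BE(2)-C cells (1:1 EMEM/F12, 10% FBS, 37°C, 5% CO2) used full-length Nurr1 alone (2 μg, no RXRα) with 3xNBRE- or 3xNurRE-luciferase reporter (6 μg) for 18 h. Cells were replated at 10,000/well for 4 h, then exposed to ligand or vehicle in quadruplicate for 18 h. Luminescence was expressed as fold over vehicle, as mean ± s.e.m. (n=4) from 2 independent experiments, one-way ANOVA against vehicle.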

[3] = biological target: Nuclear receptor subfamily 4 group A member 2 (Homo sapiens) (UniProt P43354); assay: Modulation of full length human Nurr1 expressed in HEK293T cells co-transfected with RXRalpha and luciferase reporter plasmid harboring NBRE response element assessed as decrease in luciferase activity at 1.95 to 125 uM incubated for 18 hrs by luciferase reporter gene assay; details: filed as modulator, dose 1.95-125 µM
Procedure, shortened: (§3)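 Full-length Nurr1 plasmid, alone (2 μg) or 1 μg plus full-length RXRα (1 μg), cotransfected with 3xNBRE- or 3xNurRE-luciferase reporter (6 μg) using Lipofectamine 2000, 18 h. Cells replated at 10,000/well for 4 h. Four ligand concentrations, or vehicle (water, ethanol or DMSO), added in quadruplicate for 18 h. Luciferase read. Fold change vs vehicle, mean ± s.e.m., one-way ANOVA vs vehicle.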

[4] = biological target: Nuclear receptor subfamily 4 group A member 2 (Homo sapiens) (UniProt P43354); assay: Modulation of full length human Nurr1 expressed in HEK293T cells co-transfected with RXRalpha and luciferase reporter plasmid harboring NurRE response element assessed as decrease in luciferase activity at 1.95 to 125 uM incubated for 18 hrs by luciferase reporter gene assay; details: filed as modulator, dose 1.95-125 µM; procedure, shortened: as §3
[5] = biological target: Nuclear receptor subfamily 4 group A member 2 (Homo sapiens) (UniProt P43354); assay: Modulation of full length human Nurr1 expressed in PC12 cells co-transfected with luciferase reporter plasmid harboring NBRE response element assessed as decrease in luciferase activity at 1.95 to 125 uM incubated for 18 hrs by luciferase reporter gene assay; details: PC-12, filed as modulator, dose 1.95-125 µM
Procedure, shortened: (§4)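 Here PC12 cells (FK-12 medium, 15% horse serum, 2.5% FBS, 37°C, 5% CO2) received full-length Nurr1 (2 μg) without RXRα, plus 3xNBRE- or 3xNurRE-luciferase reporter (6 μg), for 18 h. Cells were replated at 10,000/well for 4 h, then treated with ligand or vehicle in quadruplicate for 18 h. Luciferase luminescence was normalized to vehicle-treated cells. Results are mean ± s.e.m. (n=4) from 2 independent experiments, with one-way ANOVA against vehicle.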

[6] = biological target: Nuclear receptor subfamily 4 group A member 2 (Homo sapiens) (UniProt P43354); assay: Modulation of full length human Nurr1 expressed in PC12 cells co-transfected with luciferase reporter plasmid harboring NurRE response element assessed as decrease in luciferase activity at 1.95 to 125 uM incubated for 18 hrs by luciferase reporter gene assay; details: PC-12, filed as modulator, dose 1.95-125 µM; procedure, shortened: as §4
[7] = biological target: Nuclear receptor subfamily 4 group A member 2 (Homo sapiens) (UniProt P43354); assay: Modulation of full length human Nurr1 expressed in PC12 cells co-transfected with RXRalpha and luciferase reporter plasmid harboring NurRE response element assessed as decrease in luciferase activity at 1.95 to 125 uM incubated for 18 hrs by luciferase reporter gene assay; details: PC-12, filed as modulator, dose 1.95-125 µM; procedure, shortened: as §1
[8] = biological target: Nuclear receptor subfamily 4 group A member 2 (Homo sapiens) (UniProt P43354); assay: Modulation of full length human Nurr1 expressed in HEK293T cells co-transfected with luciferase reporter plasmid harboring NBRE response element assessed as decrease in luciferase activity at 1.95 to 125 uM incubated for 18 hrs by luciferase reporter gene assay; details: filed as modulator, dose 1.95-125 µM; procedure, shortened: as §3
[9] = biological target: Nuclear receptor subfamily 4 group A member 2 (Homo sapiens) (UniProt P43354); assay: Modulation of full length human Nurr1 expressed in SK-N-BE(2) cells co-transfected with RXRalpha and luciferase reporter plasmid harboring NBRE response element assessed as increase in luciferase activity at 1.95 to 125 uM incubated for 18 hrs by luciferase reporter gene assay; details: SKNBE2, filed as modulator, dose 1.95-125 µM
Procedure, shortened: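 SK-N-BE(2)-C cells were kept in 1:1 EMEM/F12 with 10% FBS at 37°C and 5% CO2. They were cotransfected with full-length Nurr1 (1 μg), full-length RXRα (1 μg) and 3xNBRE- or 3xNurRE-luc reporter (6 μg) for 18 h, replated at 10,000 cells/well for 4 h, and then treated with ligand or vehicle in quadruplicate for 18 h. The readout was luciferase luminescence as fold over vehicle, reported as mean ± s.e.m. (n=4) from 2 independent experiments, one-way ANOVA.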

[10] = biological target: Nuclear receptor subfamily 4 group A member 2 (Homo sapiens) (UniProt P43354); assay: Modulation of full length human Nurr1 expressed in HEK293T cells co-transfected with luciferase reporter plasmid harboring NurRE response element assessed as decrease in luciferase activity at 1.95 to 125 uM incubated for 18 hrs by luciferase reporter gene assay; details: filed as modulator, dose 1.95-125 µM; procedure, shortened: as §3
[11] = biological target: Nuclear receptor subfamily 4 group A member 2 (Homo sapiens) (UniProt P43354); assay: Modulation of full length human Nurr1 expressed in SK-N-BE(2) cells co-transfected with luciferase reporter plasmid harboring NBRE response element assessed as increase in luciferase activity at 1.95 to 125 uM incubated for 18 hrs by luciferase reporter gene assay; details: SKNBE2, filed as modulator, dose 1.95-125 µM; procedure, shortened: as §2
SKNBE2 [12] = assay: Modulation of Gal4-fused VP16 expressed in SKNBE(2) cells co-transfected with UAS repoter gene assessed as decrease in luciferase activity at 125 uM incubated for 18 hrs by luciferase reporter gene assay; details: Human alphaherpesvirus 2, filed as modulator
Procedure, shortened: (§5)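 Cells in 10-cm dishes were transfected with Gal4-VP16 expression plasmid (2 μg) plus 5xUAS-luciferase reporter (2 μg) for 18 h. They were replated at 10,000 cells/well for 4 h, then given ligand or vehicle (water, ethanol or DMSO) in quadruplicate for 18 h. Luciferase was read with Britelite Plus. Fold change is versus vehicle-treated cells, with one-way ANOVA versus vehicle.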

SKNBE2 [13] = assay: Modulation of Gal4-fused VP16 expressed in SKNBE(2) cells co-transfected with UAS repoter gene assessed as increase in luciferase activity upto 15 uM incubated for 18 hrs by luciferase reporter gene assay; details: Human alphaherpesvirus 2, filed as modulator, dose microM <=15, time 18.0 hrs; procedure, shortened: as §5

Compound: CCN(CC)Cc1cc(Nc2ccnc3cc(Cl)ccc23)ccc1O [AMODIAQUINE]
- Activity [1]: Dose-Dependent Effect
- Activity (SK-N-BE(2)): Non-Toxic
- Activity [2]: Active
- Activity [3]: Active
- Activity [4]: Active
- Activity [5]: Active
- Activity [6]: Active
- Activity [7]: Active
- Activity [8]: Active
- Activity [9]: Active
- Activity [10]: Active
- Activity [11]: Active
- Activity (SKNBE2 [12]): Active
- Activity (SKNBE2 [13]): Active

Compound: CCN(CC)CCCC(C)Nc1ccnc2cc(Cl)ccc12 (centres undefined) [CHLOROQUINE]
- Activity [1]: Dose-Dependent Effect
- Activity (SK-N-BE(2)): Non-Toxic
- Activity [2]: Active
- Activity [3]: Active
- Activity [4]: Active
- Activity [5]: Active
- Activity [6]: Active
- Activity [7]: Active
- Activity [8]: Active
- Activity [9]: Active
- Activity [10]: Active
- Activity [11]: Active
- Activity (SKNBE2 [12]): Active
- Activity (SKNBE2 [13]): Active

Compound: CCCCCCCC(=O)c1c(O)cc(O)cc1CC(=O)OCC [CYTOSPORONE B]
- Activity [1]: Dose-Dependent Effect
